From ChEMBL document CHEMBL1275368, “Synthesis and evaluation of pyrazolone compounds as SARS-coronavirus 3C-like protease inhibitors” (Bioorg Med Chem, 2010)
Calls of active or inactive are those of the source. The rule behind the calls is not given here.

Experiments:
HEK293 = assay: Cytotoxicity against HEK293 cells at 200 uM after 24 hrs by MTT assay; type: cell-based; details: human, hek293, 24 h
Method in brief: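 HEK293 cells seeded at 2×10^5/ml in MEM with 10% FBS at 37 °C and 5% CO2. At 70% confluence, cells were exposed to compound for 24 h. MTT was then added for 4 h at 37 °C. Formazan was dissolved in DMSO after medium removal, and OD at 540 nm was read as cell viability.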

[1] = target: Genome polyprotein (Coxsackievirus B3 (strain Nancy)) (UniProt P03313); assay: Inhibition of coxsackievirus B3 3C protease at 50 uM by fluorescence plate reader analysis
Genome polyprotein (Coxsackievirus B3 (strain Nancy)), sequence (P03313 whole entry): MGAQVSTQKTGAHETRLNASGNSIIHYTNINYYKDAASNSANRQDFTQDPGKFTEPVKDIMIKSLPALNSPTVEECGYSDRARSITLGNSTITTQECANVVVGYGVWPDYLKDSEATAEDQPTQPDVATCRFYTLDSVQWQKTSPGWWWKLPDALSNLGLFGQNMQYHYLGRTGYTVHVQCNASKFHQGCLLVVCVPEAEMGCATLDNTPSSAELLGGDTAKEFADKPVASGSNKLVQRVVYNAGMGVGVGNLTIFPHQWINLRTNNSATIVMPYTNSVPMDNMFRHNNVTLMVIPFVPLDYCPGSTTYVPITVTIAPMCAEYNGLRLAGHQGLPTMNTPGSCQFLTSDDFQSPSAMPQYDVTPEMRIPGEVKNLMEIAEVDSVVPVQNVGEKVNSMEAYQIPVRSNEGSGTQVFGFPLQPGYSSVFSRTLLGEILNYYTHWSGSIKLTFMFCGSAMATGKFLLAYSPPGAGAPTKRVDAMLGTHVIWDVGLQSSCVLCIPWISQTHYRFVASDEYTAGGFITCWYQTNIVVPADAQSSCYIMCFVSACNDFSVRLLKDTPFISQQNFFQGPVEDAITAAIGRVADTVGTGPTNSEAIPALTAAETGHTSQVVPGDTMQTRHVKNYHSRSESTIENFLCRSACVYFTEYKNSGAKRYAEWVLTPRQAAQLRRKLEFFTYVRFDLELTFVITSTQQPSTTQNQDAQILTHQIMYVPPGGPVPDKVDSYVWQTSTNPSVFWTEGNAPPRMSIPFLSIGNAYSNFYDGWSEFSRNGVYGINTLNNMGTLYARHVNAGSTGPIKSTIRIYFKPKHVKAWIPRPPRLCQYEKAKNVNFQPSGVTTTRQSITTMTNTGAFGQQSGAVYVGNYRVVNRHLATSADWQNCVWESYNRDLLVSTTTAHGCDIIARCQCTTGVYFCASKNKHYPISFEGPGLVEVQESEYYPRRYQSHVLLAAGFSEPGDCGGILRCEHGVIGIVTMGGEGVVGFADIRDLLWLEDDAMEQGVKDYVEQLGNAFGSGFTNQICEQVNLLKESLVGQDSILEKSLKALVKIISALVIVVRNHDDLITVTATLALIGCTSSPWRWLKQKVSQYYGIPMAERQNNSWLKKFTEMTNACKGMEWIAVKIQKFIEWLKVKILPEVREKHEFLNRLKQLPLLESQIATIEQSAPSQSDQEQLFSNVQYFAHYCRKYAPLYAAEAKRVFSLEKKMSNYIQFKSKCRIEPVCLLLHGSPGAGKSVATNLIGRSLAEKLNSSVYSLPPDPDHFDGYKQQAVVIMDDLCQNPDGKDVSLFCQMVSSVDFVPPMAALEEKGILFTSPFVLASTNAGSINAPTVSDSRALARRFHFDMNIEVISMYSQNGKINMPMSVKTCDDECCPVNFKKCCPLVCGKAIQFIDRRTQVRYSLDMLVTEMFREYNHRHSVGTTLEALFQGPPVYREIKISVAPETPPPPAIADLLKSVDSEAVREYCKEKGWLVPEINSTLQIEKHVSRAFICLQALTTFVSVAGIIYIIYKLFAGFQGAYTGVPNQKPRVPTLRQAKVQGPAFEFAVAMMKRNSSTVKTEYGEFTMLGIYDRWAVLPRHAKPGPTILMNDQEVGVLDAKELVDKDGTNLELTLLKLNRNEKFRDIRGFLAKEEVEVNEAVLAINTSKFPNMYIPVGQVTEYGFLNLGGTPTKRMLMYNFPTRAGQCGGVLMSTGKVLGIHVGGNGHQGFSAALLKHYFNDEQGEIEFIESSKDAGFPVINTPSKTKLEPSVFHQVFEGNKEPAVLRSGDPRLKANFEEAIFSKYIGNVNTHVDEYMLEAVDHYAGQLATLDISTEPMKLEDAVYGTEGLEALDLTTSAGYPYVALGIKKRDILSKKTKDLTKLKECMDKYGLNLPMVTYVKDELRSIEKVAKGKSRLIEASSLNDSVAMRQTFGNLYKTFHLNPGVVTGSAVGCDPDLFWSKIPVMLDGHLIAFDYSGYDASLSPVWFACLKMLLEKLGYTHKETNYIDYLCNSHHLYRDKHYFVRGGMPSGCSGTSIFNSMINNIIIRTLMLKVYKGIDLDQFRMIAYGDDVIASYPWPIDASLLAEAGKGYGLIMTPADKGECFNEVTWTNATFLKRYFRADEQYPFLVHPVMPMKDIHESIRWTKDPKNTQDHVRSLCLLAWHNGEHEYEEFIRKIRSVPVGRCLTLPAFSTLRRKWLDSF

[2] = target: Replicase polyprotein 1ab (Severe acute respiratory syndrome-related coronavirus) (UniProt P0C6X7); assay: Inhibition of SARS coronavirus 3C-like protease at 50 uM by fluorescence plate reader analysis
Method in brief: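 Stored recombinant SARS-CoV 3CLpro at –70 °C in Tris/NaCl/EDTA/β-ME/DTT buffer. Screened compounds at 50 μM; those inhibiting >50% went on to the follow-up run.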

Genome polyprotein = Genome polyprotein (Coxsackievirus B3 (strain Nancy), UniProt P03313); assay: Inhibition of coxsackievirus B3 3C protease by fluorescence plate reader analysis
Genome polyprotein, sequence (P03313 1541-1723 limits assumed): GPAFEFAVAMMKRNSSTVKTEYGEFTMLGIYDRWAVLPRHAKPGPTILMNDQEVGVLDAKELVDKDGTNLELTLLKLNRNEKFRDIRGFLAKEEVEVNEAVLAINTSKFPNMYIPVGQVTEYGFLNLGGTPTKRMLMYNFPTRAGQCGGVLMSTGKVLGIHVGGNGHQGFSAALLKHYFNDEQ

[3] = target: Replicase polyprotein 1ab (Severe acute respiratory syndrome-related coronavirus, UniProt P0C6X7); assay: Inhibition of SARS coronavirus 3C-like protease by fluorescence plate reader analysis

CC(=O)Nc1ccc(/C=C2\C(=O)N(c3ccc(Cl)cc3)N=C2c2ccccc2)cc1
Activity (HEK293): Non-toxic | inhibition [1]: inactive | inhibition [2]: inactive

O=C1/C(=C\c2ccccc2)C(c2ccccc2)=NN1c1ccc(Cl)cc1
Activity (HEK293): Non-toxic | inhibition [1]: inactive | inhibition [2]: inactive

O=C(O)c1ccc(/C=C2\C(=O)N(c3ccc(Cl)cc3)N=C2c2ccccc2)cc1
Activity (HEK293): Non-toxic | IC50 (Genome polyprotein): 25 µM | IC50 [3]: 13.9 µM

O=C1/C(=C\c2ccccc2)C(c2ccccc2)=NN1c1ccccc1
Activity (HEK293): Non-toxic | inhibition [1]: inactive | inhibition [2]: inactive

COc1ccc(N2N=C(c3ccccc3)/C(=C/c3ccc(C(=O)O)cc3)C2=O)cc1
Activity (HEK293): Non-toxic | IC50 (Genome polyprotein): 16.6 µM | IC50 [3]: 12 µM

O=C(O)c1ccc(/C=C2\C(=O)N(c3cccc([N+](=O)[O-])c3)N=C2c2ccccc2)cc1
Activity (HEK293): Non-toxic | IC50 (Genome polyprotein): 9.6 µM | IC50 [3]: 8.4 µM

N#Cc1ccc(N2N=C(c3ccccc3)/C(=C/c3ccc(C(=O)O)cc3)C2=O)cc1
Activity (HEK293): Non-toxic | IC50 (Genome polyprotein): 20.8 µM | IC50 [3]: 5.5 µM

CN(C)c1ccc(/C=C2\C(=O)N(c3ccccc3)N=C2c2ccccc2)cc1
Activity (HEK293): Non-toxic | inhibition [1]: inactive | inhibition [2]: inactive

COc1cccc(/C=C2\C(=O)N(c3ccccc3)N=C2c2ccccc2)c1
Activity (HEK293): Non-toxic | inhibition [1]: inactive | inhibition [2]: inactive

O=C1/C(=C\c2cccc([N+](=O)[O-])c2)C(c2ccccc2)=NN1c1ccccc1
Activity (HEK293): Non-toxic | inhibition [1]: inactive | inhibition [2]: inactive

O=C1/C(=C\c2ccc(Cl)cc2)C(c2ccccc2)=NN1c1ccc(Cl)cc1
Activity (HEK293): Non-toxic | inhibition [1]: inactive | inhibition [2]: inactive

O=C1/C(=C\c2ccc(O)cc2)C(c2ccccc2)=NN1c1ccc(Cl)cc1
Activity (HEK293): Non-toxic | inhibition [1]: inactive | inhibition [2]: inactive

O=C(O)c1ccc(/C=C2\C(=O)N(c3ccc(OC(F)(F)F)cc3)N=C2c2ccccc2)cc1
Activity (HEK293): Non-toxic | IC50 (Genome polyprotein): 98.8 µM | IC50 [3]: 42 µM

CC(C)(C)c1ccc(N2N=C(c3ccccc3)/C(=C/c3ccc(C(=O)O)cc3)C2=O)cc1
Activity (HEK293): Non-toxic | inhibition [1]: inactive | inhibition [2]: inactive

COc1ccc(/C=C2\C(=O)N(c3ccc(Cl)cc3)N=C2c2ccccc2)cc1
Activity (HEK293): Non-toxic | inhibition [1]: inactive | inhibition [2]: inactive

CC(C)c1ccc(N2N=C(c3ccccc3)/C(=C/c3ccc(C(=O)O)cc3)C2=O)cc1
Activity (HEK293): Non-toxic | inhibition [1]: inactive | inhibition [2]: inactive

O=C(O)c1ccc(/C=C2\C(=O)N(c3ccc(F)cc3)N=C2c2ccccc2)cc1
Activity (HEK293): Non-toxic | IC50 (Genome polyprotein): 22.4 µM | IC50 [3]: 6.8 µM

O=C(O)c1ccc(/C=C2\C(=O)N(c3cccc(Cl)c3)N=C2c2ccccc2)cc1
Activity (HEK293): Non-toxic | IC50 (Genome polyprotein): 17.3 µM | IC50 [3]: 10.8 µM

O=C(O)c1ccc(/C=C2\C(=O)N(c3ccc(Cl)c(Cl)c3)N=C2c2ccccc2)cc1
Activity (HEK293): Non-toxic | IC50 (Genome polyprotein): 126 µM | IC50 [3]: 24.3 µM

O=C(O)c1ccc(/C=C2\C(=O)N(c3ccccc3)N=C2c2ccccc2)cc1
Activity (HEK293): Non-toxic | IC50 (Genome polyprotein): 51.1 µM | IC50 [3]: 18 µM

CC(=O)Nc1ccc(/C=C2\C(=O)N(c3ccccc3)N=C2c2ccccc2)cc1
Activity (HEK293): Non-toxic | inhibition [1]: inactive | inhibition [2]: inactive
